Compounds with a hit are over-represented: about 7.2% of the library has one in this group of screens.
DAT uptake mod: changed hDAT dopamine uptake under cocaine IC80, either direction, primary screen, cocaine antagonist project, cell-based, LLC-PK1 hDAT, [14C]-dopamine uptake, MLSMR; Sodium-dependent dopamine transporter (Homo sapiens), Q01959; B-score at 10 µM; 110,000 tested, 1.3% active; LLC-PK1 hDAT cells, [14C]-dopamine uptake with cocaine IC80; actives deviate in either direction;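 active = Z score or B-score, a plate-position-corrected score, falls beyond the plate's 99.7% confidence bounds, in either direction; inactive = both scores lie inside the 99.7% bounds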;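 note: scored against the spread of the other compound wells on the same plate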
M1 antagonist: antagonists of rat M1 muscarinic receptor; Muscarinic acetylcholine receptor M1 (Rattus norvegicus), P08482; CHO-M1 cells, Fluo-4 calcium, ACh EC80 antagonist mode; hits give low values; B-score at 10 µM; 64,000 tested, 3.4% active; AID 628, 2007;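 active = calcium fluorescence response, raw or row-and-column corrected B-score, differing from the plate sample mean either way at a set confidence level, mostly lower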
Target sequence (P08482 whole entry, looked up): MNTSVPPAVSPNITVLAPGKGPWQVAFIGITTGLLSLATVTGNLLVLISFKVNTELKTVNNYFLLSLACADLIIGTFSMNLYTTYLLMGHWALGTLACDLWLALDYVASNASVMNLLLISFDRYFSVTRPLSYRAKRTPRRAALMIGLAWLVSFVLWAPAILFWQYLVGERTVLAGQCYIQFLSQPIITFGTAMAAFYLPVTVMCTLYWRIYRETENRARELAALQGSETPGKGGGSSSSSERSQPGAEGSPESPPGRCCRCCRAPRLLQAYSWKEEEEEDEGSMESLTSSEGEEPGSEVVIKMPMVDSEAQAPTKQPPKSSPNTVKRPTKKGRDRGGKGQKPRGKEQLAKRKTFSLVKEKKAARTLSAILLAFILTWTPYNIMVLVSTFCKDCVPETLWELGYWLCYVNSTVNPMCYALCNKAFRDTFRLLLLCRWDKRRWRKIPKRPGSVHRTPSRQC
D1 allo mod: D1 CRE-luciferase signal change, two-sided – cell-based, HEK293 D1, dopamine EC30, D1 allosteric modulator project, primary screen; B-score at 10 µM; 58,000 tested, 5.9% active; dopamine EC30 potentiation; actives deviate in either direction; D(1A) dopamine receptor (Homo sapiens), P21728;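 active = luminescence count or its row- and column-corrected plate score outside the 99.7% band of the plate's sample wells, on either side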
M1 agonist: M1 muscarinic receptor agonists, primary screen, CHO-M1 cells, Fluo-4 calcium, agonist mode; Muscarinic acetylcholine receptor M1; Fluo-4 calcium fluorescence; hits give high values; B-score at 10 µM; 64,000 tested, 3% active; AID 626, 2007;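 active = fluorescence rise, raw or as B-score row- and column-corrected plate score, outside the 99.7% band of its plate's samples, either direction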
HEK293 NFkB inh: inhibitors of PMA/ionomycin-induced NF-kB reporter, primary screen, antigen receptor NF-kB inhibitor project, cell-based, HEK-293 luciferase reporter, luminescence. HEK-293 NF-kB luciferase reporter. inhibition, % at 3 µM. 62,000 tested, 0.21% active;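 active = inhibition above the mean of all tested compounds plus 3 SD, cut at about 40% in these data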;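 note: 0% = stimulated DMSO wells and 100% = 10 µM reference inhibitor 5653914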
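System: NF-kB luciferase reporter HEK-293 cells | Replication: Single test | Control set: DMSO vs reference inhibitor | Evaluation: % inhibition | Schedule: 1 h pretreatment, 16 h stimulation, 37 °C | Probe or stimulus: PMA with ionomycin | Compound dosing: One dose, 3 µM | Detection: Luciferase luminescence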
BAP1 inh: inhibitors of BAP1 deubiquitinase, primary screen, biochemical, Ub-AMC fluorescence, kinetic. recombinant BAP1, Ub-AMC hydrolysis fluorescence kinetic; hits give low values. calls only at 20 µM. 72,000 tested, 0.48% active;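 active = activity remaining at or below 50% of control, provided the compound also passes the data quality filters; inactive = the rest, including low values that fail the filters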;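 note: 100% = DMSO wells rate and 0% = substrate alone blank rate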
BAP1 inh confirm: BAP1 deubiquitinase inhibitors, hit retest, confirmation, orthogonal assay, biochemical, Ub-ethyl ester substrate, HPLC readout | shares compounds with BAP1 inh | purified BAP1, Ub-ethyl ester hydrolysis; hits give low values | % of control activity, % at 20 µM | 310 tested, 8% active | AID 753, 2007;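 active = percent of control activity at or below 60%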
The depositor's hits bear a star; i = inactive; · = not tested or not shown; + = active, no number.

SMILES	DAT uptake mod	M1 antagonist	D1 allo mod	M1 agonist	HEK293 NFkB inh	BAP1 inh	others
CC12CCC(O)CC1=CCC1C2CCC2(C)C(O)C(=Cc3ccc(OC(F)F)cc3)CC12 (configuration not stated)	·	·	·	·	·	i
CCCc1[nH]nc2c1C1(C(=O)N(CC(N)=O)c3ccccc31)C(C(=O)OC)=C(N)O2 (configuration not stated)	-0.459	2.29*	0.0137	1.77	-2.5	i
CCOC(=O)c1ccc(NC(=O)c2c(O)[nH]c(=O)[nH]c2=O)cc1	·	0.27	0.729	86.5*	-1.0	i
Cc1ccc2c(c1)[C@@H]1CN(C)CC[C@@H]1N2C(=O)Nc1cccc(C(F)(F)F)c1	0.645	0.918	-4.78*	0.566	·	i
CCCCCCn1c(O)c(C=NC2CCCCC2N)c(=O)[nH]c1=O (configuration not stated)	-0.743	-0.049	0.0599	-0.513	2.6	i
Cc1ccc2c(c1)C1CN(C)CCC1N2C(=O)c1ccc(Br)o1 (configuration not stated)	0.377	-0.0866	-3.13*	-1.69	11.7	i
O=C(Nc1ccc(Br)cc1C(=O)c1ccccc1Cl)c1cccs1	·	·	·	·	·	i
O=P(Nc1cccc(F)c1)(Oc1ccccc1Cl)Oc1ccccc1Cl	·	·	·	·	·	i
CC(C)CC12CN3CCN(CC(C3)C1O)C2 (configuration not stated)	0.61	1.39*	-0.026	1.12	5.2	i
Cc1ccc2nc3c(cc2c1)CC1(C(=O)N(C)C(=O)N(C)C1=O)C1COCCN31 (configuration not stated)	0.225	0.187	-0.423	0.527	3.6	i
O=C(Nc1ccncc1)c1c(O)c2ccccc2n(Cc2ccccc2)c1=O	·	-0.362	·	0.0496	·	i
COC(=O)c1cc2c(cn1)[nH]c1ccccc12	·	·	·	·	·	+
CNc1ccc2oc(C[C@H]3O[C@@]4(CC[C@H]3C)O[C@H]([C@H](C)C(=O)c3ccc[nH]3)[C@H](C)C[C@H]4C)nc2c1C(=O)O	-0.797	·	·	·	·	+
CC1CCC[C@H](O)CCCCCc2cc(O)cc(O)c2C(=O)O1 (some centres not stated)	-0.603	·	·	·	·	·
CCCc1[nH]nc2c1C1(C(=O)N(Cc3ccccc3)c3ccccc31)C(C(=O)OC)=C(N)O2 (configuration not stated)	0.615	·	·	·	·	·
O/N=C/c1c[nH]c2ccccc12	0.441	-0.91	0.0652	0.0506	-1.2	i
CCCCn1c(O)c(C(C)=NC(Cc2c[nH]c3ccccc23)C(=O)OC)c(=O)[nH]c1=O (configuration not stated)	2.69*	0.017	-0.681	-0.0436	11.1	i
Cc1c(C(=O)N2CCC3(CC2)OCCO3)sc2ncnc(N3CCN(c4ccccn4)CC3)c12	1.08	-0.896	-6.7*	5.04	22.3	i
O=C(c1sc2ccccc2c1Cl)N1CCC2(CC1)OCCO2	0.968	0.084	-0.327	-0.562	5.0	i
O=C(Nc1ccc(Br)cc1)c1nn(C23CC4CC(CC(C4)C2)C3)cc1Br	3.02*	·	·	·	·	·
Cc1c(Cl)c([N+](=O)[O-])nn1CC(=O)Nc1ccc(Cl)cc1C(=O)c1ccccc1	·	·	·	·	·	i
O=c1cccc2n1CC1CC2CN(c2ncnc3c2cnn3-c2ccc(Cl)cc2)C1 (configuration not stated)	-0.294	0.253	0.369	-3.55*	8.9	·
COCCOC(=O)c1c(N)n(Cc2ccco2)c2nc3ccccc3nc12	0.315	-0.146	0.394	1.3	·	·	BAP1 inh confirm=145.4
O=C(COc1ccc(Cl)cc1)Nc1ccc(Br)cc1C(=O)c1ccccc1	·	·	·	·	·	i
CCOc1ccc(C(=O)Nc2ccc(Br)cc2C(=O)c2ccccc2)cc1	·	·	·	·	·	i
SMILES	DAT uptake mod	M1 antagonist	D1 allo mod	M1 agonist	HEK293 NFkB inh	BAP1 inh	others
CCCCn1c(O)c(C=NC2CCCCC2N)c(=O)[nH]c1=O (configuration not stated)	-8.77*	0.55	-0.827	1.81	-6.1	i
C=CCN(CC=C)Cc1c[nH]c2ccccc12	0.134	0.222	-5.57*	-1.05	23.4	i
O=[N+]([O-])c1ccc(NC23CC4CC(CC(C4)C2)C3)c2ncccc12	·	·	·	·	·	i
CCOC(=O)[C@]1(C#N)[C@@H]2C=CC(C(C)=O)=CN2[C@@H](C(N)=O)[C@@H]1c1ccsc1	-0.783	-0.203	·	26*	·	i
O=C(Nc1cccnc1)c1c(O)c2c(n(Cc3ccccc3)c1=O)CCCC2	-0.158	0.0315	·	0.58	-4.2	+	BAP1 inh confirm=69.0
Cc1ccc(C(=O)C2CN(C)CC2C(=O)c2ccc(C)cc2)cc1 (configuration not stated)	-0.417	·	·	·	·	·
C[C@H]1CCC[C@H](O)CCCCCc2cc(O)cc(O)c2C(=O)O1	0.00516	2.42*	0.0115	-0.127	9.5	i
O=C(Nc1ccc(Cl)cc1C(=O)c1ccccc1Cl)c1ccc([N+](=O)[O-])s1	·	·	·	·	·	i
c1ccc2c(CCNC3=NCCC3)c[nH]c2c1	-0.0169	0.629	-2.7*	0.691	-4.7	i
Fc1ccc2c(c1)nnn2C1CCN(Cc2nnnn2CCc2ccccc2)CC1	1.7	-0.000495	-1.46	-0.614	13.1	i
Fc1ccc2c(c1)nnn2C1CCN(Cc2ccccc2)CC1	0.176	-1.05	-4.42*	-0.681	7.5	i
CCc1nc2ccccc2c(=O)n1-c1ccc(O)cc1	·	·	·	·	·	i
Cc1ccc2nc3c(cc2c1)CC1(C(=O)N(C)C(=O)N(C)C1=O)C1CCCCN31 (configuration not stated)	2.94*	-0.629	-0.0502	0.131	-12.1	i
COc1ccc(C(=O)Nc2ccc(Cl)cc2C(=O)c2ccccc2Cl)c(OC)c1	·	·	·	·	·	i
CCOc1ccc(NC(=O)c2c(O)[nH]c(=O)[nH]c2=O)cc1	-0.0778	·	·	·	·	·
CCCCn1c(=O)c(C(=O)NCc2ccncc2)c(O)c2ccccc21	0.794	-0.576	1.44	1.4	-1.8	+	BAP1 inh confirm=140.5

Screens deposited in PubChem BioAssay by several laboratories.
